Only some compounds are listed: those with a hit (about 3% of all), similar ones and a draw of the others.
PGC1a acetyl inh = PGC1a acetylation modulation, inhibitor mode | U2OS PGC1a acetylation, AlphaScreen anti-acetyl-lysine; with virally co-expressed GCN5 acetyltransferase | 0.17% of 350,000 active | inhibition, % at 15.6 µM;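 active = every replicate shows inhibition of at least 40%; inconclusive = mean inhibition at least 40% but some replicate below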;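 also: 0% = neutral control wells and 100% = positive control wells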
S100A4 MyoIIA = S100A4-myosin IIA interaction inhibition; P26447; S100A4/TAMRA-MyoIIA peptide fluorescence polarization; inhibition, % at 10.7 µM; 0.14% of 360,000 active; AID 652163;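 active = mean inhibition of at least 70% across replicates, with every replicate also reaching that level; inconclusive = mean inhibition reaches 70% but some replicates fall short; inactive = mean inhibition below 70%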
Target sequence (P26447 whole entry, looked up): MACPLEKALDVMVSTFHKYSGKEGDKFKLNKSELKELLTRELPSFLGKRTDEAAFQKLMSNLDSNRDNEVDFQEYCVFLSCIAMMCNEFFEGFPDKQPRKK
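Test system – S100A4 monomer (human) · Compound – single-point compound testing · Schedule – 5 min incubation before reading · Probe or stimulus – TAMRA-labelled myosin IIA heavy-chain peptide probe, 5 nM · Benchmarks – neutral control DMSO, positive control TFP · Medium – Calcium-containing HEPES buffer, pH 7.2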
Ecoli rRNA inh = inhibitors of bacterial rRNA selective over humanized ribosomes | 1.6% of 350,000 active | GFP signal change (wild-type ribosome), % (concentration not given with the values) | E. coli WT GFP vs humanized-ribosome RFP mutants, fluorescence, 24 h; active compounds read low; DMSO median 0, no signal -100;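 active = significant combined selectivity score with lowered wild-type GFP, culture density cut under 30%, mutant RFP and density less affected; inactive = any of these conditions unmet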
Statin myotox sup = protects C2C12 myotubes from simvastatin toxicity; ATP luminescence, 48 h; scaled: DMSO 0, geranylgeraniol control 100; AID 602340; rescue of ATP level, % at 7.49 µM; 0.78% of 330,000 active;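 active = mean ATP rescue above about 67%, or every replicate alone reaching that limit, limit read from the data, passing the limit was not always enough; inconclusive = no clear call, values can overlap the other calls; inactive = mean under the limit and some replicate under it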;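 also: myotubes were challenged with 10 µM simvastatin during compound exposure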
SIRT5 block = inhibitors of human sirtuin-5 desuccinylase; Purified SirT5, succinyl-peptide AMC, trypsin-coupled fluorescence; 1.1% of 330,000 active; inhibition, % at 15 µM; Q9NXA8; AID 652115; in the data active = inhibition above about 15%; inconclusive = no clear call, values can overlap the other calls
Target sequence (Q9NXA8 whole entry, looked up): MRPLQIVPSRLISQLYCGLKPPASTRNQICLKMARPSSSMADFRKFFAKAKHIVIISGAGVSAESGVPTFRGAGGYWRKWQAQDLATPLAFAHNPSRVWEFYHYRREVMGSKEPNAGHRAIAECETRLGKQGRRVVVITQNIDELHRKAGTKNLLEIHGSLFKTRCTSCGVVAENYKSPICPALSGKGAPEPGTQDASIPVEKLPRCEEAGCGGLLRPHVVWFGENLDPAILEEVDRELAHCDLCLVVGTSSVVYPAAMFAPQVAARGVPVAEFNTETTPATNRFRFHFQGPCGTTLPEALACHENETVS
Cneo AK release = Cryptococcus neoformans lysis via adenylate kinase release. lysis activity, % at 15 µM. 0.2% of 360,000 active. AID 651654. C. neoformans lysis, adenylate kinase release luminescence, 4 h; normalised: neutral wells 0, clomiphene wells 100;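 active = mean lysis activity across replicates of at least 80%, whatever share of replicates individually reach that level; inactive = mean lysis activity below 80%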
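Assay system: Cryptococcus neoformans yeast cells / Dosing: single-point compound dose / Timing: 4 h at 37 °C static, read 1 h later / Measured by: luminescence of released adenylate kinase using an AK detection reagent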
The depositor's hits bear a star; ? = inconclusive; nt = no result given.

SMILES	PGC1a acetyl inh	S100A4 MyoIIA	Ecoli rRNA inh	Statin myotox sup	SIRT5 block	Cneo AK release
COc1ccc(C(=O)O)nc1C	nt	-14	4	-1	17*	1
O=C(CN1CCOCC1)N1CCN(c2nnc(-c3ccccc3)c3ccccc23)CC1	0	nt	nt	115*	nt	1
Cc1cc(C)n(CC(=O)N2c3ccccc3Sc3ccccc32)n1	-15	nt	nt	119*	nt	-1
C/C=C/c1cccc(-c2nc(C(=O)NC3CCC3)cc3c2[C@@H](CCO)N(S(=O)C(C)(C)C)C3)c1 (stereo partly drawn)	8	0	-5	-12	22*	7
O=C(Nc1nccs1)[C@H]1[C@H](CO)[C@H]2Cn3c(cccc3=O)[C@@H]1N2C(=O)C1CCCCC1	-2	1	1	nt	1	nt
CCC1(C)Cc2c(sc3[nH]c(=O)[nH]c(=O)c23)CS1 (stereo not drawn)	-14	nt	nt	100*	nt	14
CN(C)C(=O)c1ccc(-c2cccc(-c3nc(C(=O)NC4CCC4)cc4c3[C@H](CCO)N([S@@](=O)C(C)(C)C)C4)c2)cc1	-19	-14	-2	8	-3	-18
Cc1nc2ccccc2nc1N1CCCC1	7	-6	0	8	-1	-1
COc1ccc2c3c(n(C)c2c1)[C@H](CO)N(C(=O)CN1CCOCC1)CC31CCN(C(=O)Nc2cccc(F)c2)CC1	-3	-40	-3	nt	-1	nt
COc1ccc(S(=O)(=O)N(C)C[C@@H]2OCCCC[C@H](C)Oc3ccc(NC(=O)Nc4ccc(F)cc4)cc3C(=O)N([C@H](C)CO)C[C@H]2C)cc1	-27	-2	1	-12	17*	-1
Cc1cccc(-c2ccc([C@@H]3[C@@H](CO)N4C(=O)CN(S(=O)(=O)c5cccc(F)c5)C[C@@H]34)cc2)c1	6	9	1	nt	20*	nt
CCOC(=O)Cc1csc(NC(=S)NC(=O)c2ccccc2C)n1	2	-3	-20*	29	3	3
C[C@H](CO)N1C[C@H](C)[C@H](CN(C)CC2CCCCC2)Oc2c(NC(=O)C3CCCCC3)cccc2C1=O	-1	-3	1	-37	1	0
COc1ccc(S(=O)(=O)Nc2cccc3c2O[C@@H](CN(C)S(=O)(=O)c2ccc(Cl)cc2)[C@@H](C)CN([C@@H](C)CO)C3=O)cc1	2	-26	0	-55	3	0
COc1ccc(OCCCC(=O)Nc2cc([N+](=O)[O-])ccc2C)cc1	-11	nt	nt	73*	nt	0
CC(=O)N1[C@H](CO)[C@H](c2ccccc2)[C@H]1CN(CC(C)C)C(=O)c1ccccn1	3	4	1	19	-6	-5
Cc1nc(N2CCN(c3ccccc3)CC2)nc2c1C(=O)CC(C)C2 (stereo not drawn)	-24	-4	-33*	15	-2	-3
O=C(CNC(=S)N(Cc1ccccc1F)C1CCCCC1)NCC1CCCO1 (stereo not drawn)	9	7	-32*	nt	-1	nt
CCC(C)NCCOCCOc1ccc(Cl)c(C)c1C (stereo not drawn)	nt	-9	nt	nt	-3	nt
COc1ccccc1N(CC(=O)N1CCCC1)S(=O)(=O)c1ccc(C)cc1	nt	3	0	-6	1	-6
CCOC(=O)Cc1csc(NC(=O)CC(C)(C)C)n1	-9	nt	nt	110*	nt	0
COC(=O)[C@H]1[C@H](CO)[C@H]2Cn3c(ccc(-c4ccccc4F)c3=O)[C@H]2N1CC1CCCC1	nt	1	-6	25	2	-5
CC=Cc1ccc2n(c1=O)C[C@@H]1[C@@H](CO)[C@H](C(=O)NC3CCC3)N(CCC)[C@H]21 (mixture of isomers)	4	-3	-2	nt	8	nt
CCOC(=O)c1ccc(NC(=S)N2CCCC(C(=O)OCC)C2)cc1 (stereo not drawn)	-22	8	-12	90*	-1	-3
C[C@@H]1CN([C@@H](C)CO)C(=O)c2cc(NC(=O)NC3CCCCC3)ccc2O[C@@H](C)CCCCO[C@@H]1CN(C)S(=O)(=O)c1cn(C)cn1	11	136*	-1	nt	4	4
SMILES	PGC1a acetyl inh	S100A4 MyoIIA	Ecoli rRNA inh	Statin myotox sup	SIRT5 block	Cneo AK release
O=S(=O)(c1ccccc1F)N1CC[C@@H]2[C@H]1c1cc(-c3ccc(F)cc3)ccc1N[C@@H]2CO	-3	2	-10	-9	5	-1
C[C@@H]1CN([C@@H](C)CO)C(=O)c2cc(C#CC3CC3)cnc2O[C@@H]1CN(C)C(=O)Nc1ccc(F)cc1	-3	3	1	3	-1	1
C[C@@H]1CCCCO[C@H](CN(C)C(=O)NC2CCCCC2)[C@@H](C)CN([C@@H](C)CO)C(=O)c2cc(NS(=O)(=O)c3cn(C)cn3)ccc2O1	nt	16	-2	10	-2	0
O=C(C[C@H]1C[C@H]2c3cc(NS(=O)(=O)c4ccc(F)cc4)ccc3O[C@H]2[C@H](CO)O1)NCc1ccc(-c2ccccc2)cc1	6	2	-4	-25	18*	-33
Cc1ccc(-c2ccc([C@@H]3[C@H]4CN(S(=O)(=O)c5cccc(C)c5)CCCCN4[C@H]3CO)cc2)cc1	1	12	nt	nt	18*	1
COC(=O)C1=CN(Cc2ccc(F)cc2)C=C(C(=O)OC)C1c1ccc(O)c(OC)c1	nt	-1	-15	20	-3	2
CNC(=O)C[C@H]1CC[C@@H]2[C@H](COc3ccc(NC(=O)c4cccc(F)c4)cc3C(=O)N2C)O1	1	-3	-2	-4	-1	-6
COc1ccc(N2CCN(C(CNC(=O)c3ccc4c(c3)OCO4)c3cccnc3)CC2)cc1 (stereo not drawn)	6	nt	nt	22	nt	1
COc1ccc(/C=C/c2nc(-c3ccccc3O)n[nH]2)cc1OC	-15	nt	nt	-4	nt	-19
COCC(=O)Nc1ccc2c(c1)[C@H]1C[C@H](CC(=O)NCc3ccccc3F)O[C@@H](CO)[C@H]1O2	5	2	-4	-2	-6	0
COCC(=O)N(C)C[C@H]1Oc2cc(C#CC3CCCC3)ccc2S(=O)(=O)N([C@H](C)CO)C[C@H]1C	-20	nt	1	-8	nt	nt
C[C@@H]1CN([C@@H](C)CO)C(=O)c2cc(NC(=O)Nc3ccccc3)ccc2O[C@@H](C)CCCCO[C@H]1CN(C)S(=O)(=O)c1cn(C)cn1	-5	-9	0	nt	-2	-2

Screening results deposited in PubChem by Broad Institute.
